This is an account of results in ChEMBL document CHEMBL2169753, “Pharmacophore-based virtual screening and biological evaluation of small molecule inhibitors for protein arginine methylation” (J Med Chem, 2012).

The subject of assay [1] is LNCaP. Briefly: Inhibition of cell proliferation of human LNCAP cells in regular medium after 3 days. Format: functional. Put shortly: (§1)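 LNCaP C-81 cells (passage 80–120) grown in phenol red-positive RPMI 1640 with 5% FBS, 2 mM glutamine, 50 µg/ml gentamicin at 37°C, 5% CO2. Plated at 2×10³ cells/well for 3 days, then exposed to compound (DMSO stock diluted 1000×; DMSO-matched controls) for 3 days. Cells counted with an image-based counter and normalized to control. Three independent experiments in triplicate, mean ± SD.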

Assay [2] deals with LNCaP. Briefly: Inhibition of cell proliferation of human LNCAP cells in steroid reduced condition after 3 days. The assay is classed as functional. The gist of the method:
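C-81 cells (passage 80–120) plated at 2×10³ cells/well for 3 days, then starved 2 days in phenol red-free RPMI 1640 with 5% charcoal/dextran-treated FBS, 2 mM glutamine, 50 µg/ml gentamicin and 1 nM DHT. Refed with this medium, then treated for 3 days (solvent controls). Cells counted and normalized to control. Three independent experiments in triplicate, mean ± SD.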

Assay [3] relates to LNCaP. Briefly: Antiproliferative activity against human LNCAP cells in regular medium after 3 days. Format: functional, cell-based. Put shortly: as §1
For assay [4], the target named is T1, Histone H4 (Homo sapiens, UniProt P62805). Briefly: Binding affinity to fluorescein-labeled Histone H4(1-20) by spectrofluorometry. The gist of the method: (§2)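 H4(1-20) peptide bearing fluorescein on a Dpr residue, 1 µM, in 50 mM HEPES pH 8.0, 10 mM NaCl, 1 mM DTT at 30°C. Titrated with compound from 1 to 100 µM. Excitation 498 nm; emission intensity followed at 523–524 nm. Kd taken from the fluorescence titration.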

In assay [5] the target is Protein arginine N-methyltransferase 5 (Homo sapiens) (UniProt O14744). Briefly: Inhibition of His6x-tagged PRMT5 expressed in Escherichia coli BL21 (DE3) using Histone H4(1-20 substrate in the presence of [14C] SAM assessed as residual activity at 30 uM by liquid scintillation counting. The gist of the method: (§3)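 Recombinant PRMT4 (0.3 µM) with H3(1-31) at 400 µM, or PRMT5 (1 µM) with H4(1-20) at 2 µM. Substrate and 5 µM [14C]-SAM preincubated 5 min in 50 mM HEPES pH 8.0, 10 mM NaCl, 1 mM DTT at 30°C before enzyme was added. Reactions run 2 h (PRMT4) or 6 h 30 min (PRMT5), with or without 30 µM compound in 2% DMSO. Stopped on P81 paper, washed with NaHCO3, counted by scintillation. Activity normalized to no-inhibitor control.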

Assay [6] has as its target T2, Histone-arginine methyltransferase CARM1 (Homo sapiens) (UniProt Q86X55).
T2 sequence (whole entry): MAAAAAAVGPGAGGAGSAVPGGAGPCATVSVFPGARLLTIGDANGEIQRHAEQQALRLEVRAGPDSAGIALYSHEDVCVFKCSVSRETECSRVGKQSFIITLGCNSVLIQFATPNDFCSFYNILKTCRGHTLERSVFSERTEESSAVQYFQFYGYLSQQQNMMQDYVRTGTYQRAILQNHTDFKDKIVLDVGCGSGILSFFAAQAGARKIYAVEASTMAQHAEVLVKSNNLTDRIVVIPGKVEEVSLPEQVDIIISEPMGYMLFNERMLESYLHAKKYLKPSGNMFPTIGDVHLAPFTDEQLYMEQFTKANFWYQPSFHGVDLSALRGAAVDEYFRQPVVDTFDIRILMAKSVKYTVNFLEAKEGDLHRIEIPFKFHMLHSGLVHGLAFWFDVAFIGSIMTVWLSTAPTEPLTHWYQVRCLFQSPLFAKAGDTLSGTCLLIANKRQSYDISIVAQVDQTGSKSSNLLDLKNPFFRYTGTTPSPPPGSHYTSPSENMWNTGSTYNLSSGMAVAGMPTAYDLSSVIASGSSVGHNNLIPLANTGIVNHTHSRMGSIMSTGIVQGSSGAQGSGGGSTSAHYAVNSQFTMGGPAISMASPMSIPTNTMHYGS
Briefly: Inhibition of His6x-tagged PRMT4 expressed in Escherichia coli BL21 (DE3) using Histone H3(1-31) substrate in the presence of [14C] SAM assessed as residual activity at 30 uM by liquid scintillation counting. The gist of the method: as §3

The target of assay [7] is Histone acetyltransferase p300 (Homo sapiens, UniProt Q09472). Briefly: Inhibition of recombinant p300 HAT domain using Histone H4(1-20) substrate assessed as inhibition of histone acetyltransferase activity after 10 mins by liquid scintillation counting. The gist of the method: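 p300 HAT domain (residues 1287–1666), 0.03 µM, incubated with 10 µM H4-20, 5 µM [14C]-acetyl CoA and increasing compound in 50 mM HEPES pH 8.0, 50 mM NaCl, 0.5 mM DTT, 1 mM EDTA at 30°C for 10 min. Stopped on P81 paper and counted by liquid scintillation. Fractional activity plotted against concentration to give IC50.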

The target of assay [8] is T1, Histone H4. Briefly: Binding affinity to fluorescein-labeled Histone H4(1-20) assessed as peptide fluorescence quenching by spectrofluorometry. The gist of the method:
as §2

SMILES strings stand for the structures. Active and inactive are the calls of the source. No cut-off for these calls is given here.

Histone acetyltransferase p300, sequence (Q09472 whole entry, the tested form may be a part): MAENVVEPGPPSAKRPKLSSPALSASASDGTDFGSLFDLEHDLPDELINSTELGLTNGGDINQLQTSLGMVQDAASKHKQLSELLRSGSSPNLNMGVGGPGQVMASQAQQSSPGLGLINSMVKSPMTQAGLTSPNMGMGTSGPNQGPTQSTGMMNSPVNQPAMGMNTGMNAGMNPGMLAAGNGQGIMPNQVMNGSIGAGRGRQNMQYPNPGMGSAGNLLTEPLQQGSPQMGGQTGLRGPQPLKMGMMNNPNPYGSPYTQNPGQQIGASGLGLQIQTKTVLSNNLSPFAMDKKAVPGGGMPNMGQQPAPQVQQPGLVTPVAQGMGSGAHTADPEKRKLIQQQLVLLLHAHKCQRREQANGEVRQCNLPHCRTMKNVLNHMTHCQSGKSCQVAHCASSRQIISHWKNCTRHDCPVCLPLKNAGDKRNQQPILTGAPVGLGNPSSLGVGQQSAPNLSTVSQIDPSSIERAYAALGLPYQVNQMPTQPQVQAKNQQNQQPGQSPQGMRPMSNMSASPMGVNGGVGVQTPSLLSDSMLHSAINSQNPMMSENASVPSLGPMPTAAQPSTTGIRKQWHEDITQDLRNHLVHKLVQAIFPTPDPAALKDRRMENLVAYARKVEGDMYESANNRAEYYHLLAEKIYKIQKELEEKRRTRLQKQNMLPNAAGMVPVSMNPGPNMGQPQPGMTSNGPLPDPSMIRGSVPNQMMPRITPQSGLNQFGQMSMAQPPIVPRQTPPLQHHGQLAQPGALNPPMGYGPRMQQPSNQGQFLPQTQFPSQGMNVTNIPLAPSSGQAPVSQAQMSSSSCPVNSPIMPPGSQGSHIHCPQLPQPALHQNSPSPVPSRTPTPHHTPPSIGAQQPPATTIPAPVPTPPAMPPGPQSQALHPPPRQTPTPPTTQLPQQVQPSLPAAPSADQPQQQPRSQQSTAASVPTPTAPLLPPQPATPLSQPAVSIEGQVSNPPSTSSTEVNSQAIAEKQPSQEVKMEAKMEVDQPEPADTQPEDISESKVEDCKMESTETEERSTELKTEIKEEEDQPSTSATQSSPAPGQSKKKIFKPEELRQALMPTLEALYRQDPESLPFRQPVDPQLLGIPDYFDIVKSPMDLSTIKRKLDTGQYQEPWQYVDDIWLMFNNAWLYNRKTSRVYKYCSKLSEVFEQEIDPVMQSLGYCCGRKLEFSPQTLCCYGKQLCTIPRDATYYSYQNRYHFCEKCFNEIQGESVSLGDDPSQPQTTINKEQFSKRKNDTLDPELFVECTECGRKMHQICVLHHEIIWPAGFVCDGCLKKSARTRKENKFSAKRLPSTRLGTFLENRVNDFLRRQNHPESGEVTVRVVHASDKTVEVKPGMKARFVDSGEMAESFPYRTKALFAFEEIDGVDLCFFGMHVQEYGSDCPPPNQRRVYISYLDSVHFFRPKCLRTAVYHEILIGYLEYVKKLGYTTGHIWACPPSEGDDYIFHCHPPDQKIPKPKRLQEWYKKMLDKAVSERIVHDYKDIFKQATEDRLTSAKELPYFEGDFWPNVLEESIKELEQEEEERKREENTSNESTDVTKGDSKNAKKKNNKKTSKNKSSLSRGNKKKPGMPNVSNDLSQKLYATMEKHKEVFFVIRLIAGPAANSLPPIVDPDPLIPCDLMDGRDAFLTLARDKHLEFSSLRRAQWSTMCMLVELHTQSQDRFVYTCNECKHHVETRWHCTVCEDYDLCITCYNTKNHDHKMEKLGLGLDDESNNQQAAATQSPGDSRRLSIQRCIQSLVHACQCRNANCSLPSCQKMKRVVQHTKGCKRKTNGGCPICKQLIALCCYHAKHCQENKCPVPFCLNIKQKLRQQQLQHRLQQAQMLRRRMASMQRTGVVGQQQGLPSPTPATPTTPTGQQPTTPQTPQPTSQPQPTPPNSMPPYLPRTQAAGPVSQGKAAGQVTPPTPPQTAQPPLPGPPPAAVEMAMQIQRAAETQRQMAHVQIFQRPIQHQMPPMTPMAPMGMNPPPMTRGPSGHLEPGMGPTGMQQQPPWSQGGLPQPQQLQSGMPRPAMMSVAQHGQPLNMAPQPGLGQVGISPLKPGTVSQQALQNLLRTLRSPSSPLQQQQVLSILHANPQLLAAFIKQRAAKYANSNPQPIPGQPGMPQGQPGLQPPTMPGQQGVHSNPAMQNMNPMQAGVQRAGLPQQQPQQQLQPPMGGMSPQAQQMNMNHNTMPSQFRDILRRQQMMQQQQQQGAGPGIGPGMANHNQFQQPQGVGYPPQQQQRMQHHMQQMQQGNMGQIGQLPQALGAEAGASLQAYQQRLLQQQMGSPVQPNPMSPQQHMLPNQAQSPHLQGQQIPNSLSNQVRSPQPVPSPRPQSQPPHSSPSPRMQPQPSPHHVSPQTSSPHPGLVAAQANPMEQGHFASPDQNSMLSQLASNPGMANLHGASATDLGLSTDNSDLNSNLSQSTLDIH
Protein arginine N-methyltransferase 5 (Homo sapiens), sequence (O14744 whole entry): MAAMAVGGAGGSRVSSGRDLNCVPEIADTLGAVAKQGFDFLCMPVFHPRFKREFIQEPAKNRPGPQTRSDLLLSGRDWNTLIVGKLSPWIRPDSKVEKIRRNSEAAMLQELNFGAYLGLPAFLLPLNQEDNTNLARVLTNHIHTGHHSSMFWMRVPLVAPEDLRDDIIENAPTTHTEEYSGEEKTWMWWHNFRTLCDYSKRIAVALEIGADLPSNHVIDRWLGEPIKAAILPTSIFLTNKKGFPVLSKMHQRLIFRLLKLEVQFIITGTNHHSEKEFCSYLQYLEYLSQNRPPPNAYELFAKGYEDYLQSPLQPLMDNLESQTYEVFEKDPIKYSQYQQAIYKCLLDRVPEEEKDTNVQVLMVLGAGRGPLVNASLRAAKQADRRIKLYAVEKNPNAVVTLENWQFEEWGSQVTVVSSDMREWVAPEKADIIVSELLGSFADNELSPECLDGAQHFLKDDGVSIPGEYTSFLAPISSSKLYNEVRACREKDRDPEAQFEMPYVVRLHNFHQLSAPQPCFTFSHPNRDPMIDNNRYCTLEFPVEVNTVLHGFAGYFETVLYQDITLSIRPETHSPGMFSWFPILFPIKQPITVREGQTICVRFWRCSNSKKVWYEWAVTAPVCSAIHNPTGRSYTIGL

Take `O=C(NN=C1C=CC(=NOS(=O)(=O)c2ccccc2)C=C1)c1cc2ccccc2cc1O`: the entries for the “inhibition (INH)” value in the assay on LNCaP [1] and in the assay with LNCaP [2] were 70% and 30%, respectively. In addition, the inhibition result in the assay with LNCaP [3] is “Dose-dependent effect”.

The Kd is the concentration at which binding is half-saturated. Low readings indicate tighter binding, high ones weaker binding. As usually defined, the IC50 is the point on the concentration scale where inhibition reaches its midpoint. As to `O=C(c1ccc(O)c(NC(=O)c2cccc3ccccc23)c1)c1ccc(O)c(NC(=O)c2cccc3ccccc23)c1`, the “inhibition (INH)” value in the assay on LNCaP [1] came to 32%. This molecule also had a Kd on Histone H4 [4] of 23.8 µM. Also, the Activity in assay [5] was found to be 20%. Moreover, the Activity in assay [6] turned out to be 38%. In assay [7], the IC50 stood at 15.2 µM and the inhibition result is “Dose-dependent effect”. The outcome at Histone H4 [8] was Active.
